Shown is part of a subset that was picked to be rich in hits.
GASC1 inh – inhibitors of human demethylase GASC-1 KDM4C; inhibition, % at 12.5 µM; AID 720574; Q9H3R0; GST-KDM4C 2-372, H3K9me3 peptide, LANCE TR-FRET; actives 0.15% (n = 96,000);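 active means mean replicate inhibition above about 25%, with at least 55% of replicates also reaching it, limit read from the data, passing the limit was not always enough; inconclusive means only one of those two conditions met; inactive means neither condition met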
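Test system – GST-tagged GASC-1 (JMJD2C) catalytic fragment, aa 2-372 · Medium – HEPES buffer, pH 7.5, plus ascorbate · Reagent – H3K9me3 peptide with Fe(II)/2OG · Compound – one test concentration per compound · Timing – 30 min reaction, 60 min detection, RT · Technique – TR-FRET with Eu antibody and ULight streptavidin, EDTA stop · Read-out basis – inhibition from TR-FRET ratio decrease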
IDH1 mut inh – inhibitors of human IDH1 R132H | IDH1 R132H reductase, diaphorase/resazurin fluorescence, 60 min | inhibition, % at 10 µM | actives 0.18% (n = 70,000); in the data active means inhibition above about 34%; inconclusive means no clear call, values can overlap the other calls; inactive means below about 11%;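 further: 0% = DMSO and 100% = no enzyme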
Target sequence (O75874 whole entry R132H): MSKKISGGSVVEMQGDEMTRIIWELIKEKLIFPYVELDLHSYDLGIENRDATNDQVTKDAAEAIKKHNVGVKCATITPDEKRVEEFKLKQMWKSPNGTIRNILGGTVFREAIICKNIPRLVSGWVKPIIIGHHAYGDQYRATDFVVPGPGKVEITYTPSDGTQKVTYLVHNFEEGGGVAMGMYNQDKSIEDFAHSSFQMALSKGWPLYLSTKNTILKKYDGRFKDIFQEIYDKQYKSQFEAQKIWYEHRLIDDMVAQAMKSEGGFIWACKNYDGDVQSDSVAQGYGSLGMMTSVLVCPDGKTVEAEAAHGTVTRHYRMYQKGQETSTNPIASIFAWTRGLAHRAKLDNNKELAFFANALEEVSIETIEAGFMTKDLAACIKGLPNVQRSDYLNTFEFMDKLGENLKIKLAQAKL
T cruzi growth-1 – blocks T. cruzi growth in NIH3T3 culture; T. cruzi beta-gal in NIH3T3, GalScreen luminescence, 90 h; actives 5.9% (n = 77,000); AID 624255; inhibition, % at 8.34 µM;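 active means mean inhibition above about 93%, with at least 55% of replicates each passing it, limit read from the data, passing the limit was not always enough; inconclusive means only one of those two conditions holds; inactive means neither condition holds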
T cruzi growth-2 – Trypanosoma cruzi proliferation inhibition; shares compounds with T cruzi growth-1; T. cruzi beta-gal in NIH3T3, GalScreen luminescence, 90 h; inhibition, % at 8.35 µM; actives 72% (n = 5,600); AID 651739;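 active means mean replicate inhibition above about 95% and at least 55% of replicates individually reaching it, limit read from the data; inconclusive means only one of the two criteria is met; inactive means neither criterion is met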
T cruzi growth-3 – blocks T. cruzi growth in NIH3T3 host cells; shares compounds with T cruzi growth-1; T. cruzi beta-gal in NIH3T3, GalScreen luminescence, 90 h; inhibition, % at 2.09 µM; actives 21% (n = 5,600);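 active means mean inhibition above about 95%, with at least 55% of replicates also reaching it, limit read from the data; inconclusive means meets just one of the two conditions; inactive means meets neither condition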;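 further: plate controls were neutral control median for no effect and positive control median for full effect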
3T3 cytotox – cytotoxicity in mouse NIH/3T3 fibroblasts; shares compounds with T cruzi growth-1; NIH/3T3 viability, CellTiter-Glo ATP luminescence, 90 h; cytotoxicity (signal decrease), % at 8.35 µM; actives 14% (n = 5,600); AID 651742;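 active means mean signal decrease across replicates above about 35% based on untreated-well scatter, with enough replicates individually passing, limit read from the data; inconclusive means no rule stated though some were filed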;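 further: 0% = median of neutral control wells and 100% = median of positive control wells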
3T3 cytotox 2 – cytotoxicity in mouse NIH/3T3 fibroblasts; shares compounds with T cruzi growth-1; actives 56% (n = 5,600); NIH/3T3 viability, CellTiter-Glo ATP luminescence, 90 h; inhibition, % at 24.9 µM;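 active means mean loss of cell viability signal at or above a set limit, and enough replicates individually reaching it; inconclusive means meets only the mean limit or only the replicate share; inactive means meets neither condition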;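 further: 0% = median of neutral control wells and 100% = median of positive control wells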
An asterisk follows results filed as active; ? = inconclusive; · = no result shown.

SMILES	GASC1 inh	IDH1 mut inh	T cruzi growth-1	T cruzi growth-2	T cruzi growth-3	3T3 cytotox	3T3 cytotox 2
Cc1c(Cl)cccc1NC(=O)CN(c1ccccc1Br)S(C)(=O)=O	·	1	·	·	·	·	·
COc1ccc(NC(=O)N(C)C[C@@H]2OCCCC[C@@H](C)Oc3ccc(NC(=O)Nc4ccc(C(F)(F)F)cc4)cc3C(=O)N([C@H](C)CO)C[C@@H]2C)cc1	0	0	65	·	·	·	·
COc1cc(S(=O)(=O)NCc2ccccn2)ccc1Br	·	0	·	·	·	·	·
C[C@H]1CN([C@@H](C)CO)C(=O)Cc2cc(NC(=O)Cc3ccccc3)ccc2O[C@H]1CN(C)Cc1ccc(C(F)(F)F)cc1	0	0	105*	108*	67	14	104*
COc1ccccc1NC(=O)N1CCCCN2[C@H](C1)[C@H](c1ccc(-c3ccc(C)cc3)cc1)[C@@H]2CO	1	·	113*	111*	73	16	28*
O=C(CSc1nnc(-c2cccc(Cl)c2)n1-c1ccccc1)Nc1ccccc1	·	0	·	·	·	·	·
CCOC(=O)c1c(NC(=O)c2nc3nc(C)cc(C(F)F)n3n2)sc2c1CCCC2	·	0	·	·	·	·	·
Cn1cnc(S(=O)(=O)N[C@@H]2C=C[C@H](CC(=O)N3CCN(c4ccccc4)CC3)O[C@@H]2CO)c1	0	·	·	·	·	·	·
C[C@@H]1CN([C@@H](C)CO)C(=O)c2cc(C#CCN(C)C)cnc2O[C@H]1CN(C)Cc1ccc(C(=O)O)cc1	6	2	-34	·	·	·	·
C/C=C/c1ccc2c(c1)O[C@H](CN(C)C(=O)Nc1cc(F)ccc1F)[C@@H](C)CN([C@@H](C)CO)S2(=O)=O	0	-3	100*	101*	33	0	25
C[C@H](CO)N1C[C@H](C)[C@H](CN(C)Cc2ccc(-c3ccccc3)cc2)Oc2cc(C#C[C@@H](C)O)ccc2S1(=O)=O	0	0	103*	96*	115*	52*	102*
[N-]=[N+]=Nc1ccc(C[C@H]2C(=O)O[C@@H](Cc3ccccc3)[C@H]3C=C(/C=C/C4CC4)CN32)cc1	·	0	·	·	·	·	·
COc1ccc(S(=O)(=O)N(C)C[C@@H]2OCCCC[C@@H](C)Oc3ccc(NC(=O)Nc4ccccc4)cc3C(=O)N([C@H](C)CO)C[C@@H]2C)cc1	-1	·	10	·	·	·	·
C[C@@H]1CN([C@@H](C)CO)S(=O)(=O)c2ccc(-c3ccncc3)cc2O[C@@H]1CN(C)C(=O)c1cccc(F)c1	0	7	90	·	·	·	·
O=C(O)CCc1ccc(-c2cccs2)n1-c1cc(Cl)ccc1O	·	0	·	·	·	·	·
CC(=O)N(C)C[C@@H]1Oc2cc(C#CCC3CCCC3)ccc2S(=O)(=O)N([C@@H](C)CO)C[C@@H]1C	0	-1	21	·	·	·	·
C[C@H](CO)N1C[C@H](C)[C@H](CN(C)Cc2ccccc2F)Oc2ncc(/C=C/c3ccccc3)cc2C1=O	-2	-2	95*	107*	77	17	60*
O=C(CSc1nnc(-c2ccncc2)n1-c1ccccc1)c1c[nH]c2ccccc12	·	0	·	·	·	·	·
COCC(=O)NC[C@H]1N[C@H](CO)[C@@H]1c1ccc(C2=CCCCC2)cc1	3	·	98*	70	-9	-10	12
COc1cc(O)c2c(c1C)C(C)C(O)(CO)OC2=O (stereo unspecified)	·	0	·	·	·	·	·
C[C@@H](O)C#Cc1ccc([C@@H]2[C@H]3CN(C(=O)c4cccc(F)c4)CCCCN3[C@H]2CO)cc1	0	·	36	·	·	·	·
C[C@@H]1CN([C@@H](C)CO)C(=O)c2cc(C#Cc3ccc(F)cc3)cnc2O[C@H]1CN(C)C(=O)Nc1ccc(F)cc1	-1	0	17	·	·	·	·
C=C[C@H]1[C@H](OC2OC(CO)C(O)C(O)C2O)OC=C(C(=O)OC)[C@H]1CCOC(=O)c1cc(O)c(O)c(O)c1 (stereo partly specified)	·	0	·	·	·	·	·
CN1C(=O)c2cc(NC(=O)c3ccc(F)c(F)c3)ccc2OC[C@@H]2O[C@H](CC(=O)N[C@@H]3CCN(Cc4ccccc4)C3)CC[C@H]21	0	·	106*	114*	50	-14	-10
C[C@H]1CN([C@@H](C)CO)C(=O)c2cc(/C=C/c3ccccc3)cnc2O[C@H]1CN(C)Cc1ccncc1	-1	1	84	·	·	·	·
SMILES	GASC1 inh	IDH1 mut inh	T cruzi growth-1	T cruzi growth-2	T cruzi growth-3	3T3 cytotox	3T3 cytotox 2
Cc1ccc(-c2cnc3c(c2)C(=O)N([C@H](C)CO)C[C@H](C)[C@H](CN(C)Cc2ccccc2F)O3)cc1	-2	1	93	·	·	·	·
CC(C)NC(=O)N(C)C[C@@H]1Oc2ncc(C#CC3CCCC3)cc2C(=O)N([C@H](C)CO)C[C@@H]1C	1	0	0	·	·	·	·
C[C@@H]1CCCCO[C@@H](CN(C)C(=O)Nc2ccc3c(c2)OCO3)[C@@H](C)CN([C@H](C)CO)C(=O)c2cc(NS(=O)(=O)c3ccc(Cl)cc3)ccc2O1	-1	-1	14	·	·	·	·
C/C=C/c1ccc2c(c1)O[C@@H](CN(C)C(=O)CC)[C@@H](C)CN([C@H](C)CO)S2(=O)=O	6	-1	-8	·	·	·	·
CCCC#Cc1ccc([C@@H]2[C@@H](CO)N3CCCCN(Cc4cccnc4)C[C@H]23)cc1	-2	·	?	102*	35	8	82*
CO[C@H]1CN(C)C(=O)c2ccc(NS(=O)(=O)c3cccc(Cl)c3)cc2OC[C@@H](C)NC[C@@H]1C	0	0	97*	80	13	0	-15
CC(C)NC(=O)N(C)C[C@@H]1Oc2cc(C#Cc3ccc(F)cc3)ccc2S(=O)(=O)N([C@@H](C)CO)C[C@@H]1C	1	0	114*	107*	66	21	?
C[C@@H]1CCCCO[C@@H](CN(C)C(=O)Nc2ccc(F)cc2)[C@@H](C)CN([C@@H](C)CO)C(=O)c2cc(NC(=O)Nc3ccccc3)ccc2O1	0	3	79	·	·	·	·
CCC(=O)N1CCc2cc(S(=O)(=O)NC(CC(C)C)C(=O)NC3CCCC3)ccc21 (stereo unspecified)	·	-2	·	·	·	·	·
O=C(CSc1oc(-c2ccccc2)nc1S(=O)(=O)c1ccccc1)Nc1ccc(F)cc1	·	1	·	·	·	·	·
C[C@H]1CN([C@@H](C)CO)S(=O)(=O)c2ccc(C#Cc3ccccc3)cc2O[C@@H]1CN(C)C(=O)Nc1ccc2c(c1)OCO2	-1	0	131*	106*	75	20	13
COc1cc(Br)c(CN(CCc2ccc(O)cc2)C(=O)C(F)(F)F)cc1O	·	10	·	·	·	·	·
C/C=C/c1ccc2c(c1)O[C@H](CN(C)CC1CC1)[C@H](C)CN([C@H](C)CO)S2(=O)=O	1	-2	79	·	·	·	·
Cc1cc(C(F)(F)F)nc(SCC(=O)Nc2cc(C(F)(F)F)ccc2Cl)n1	·	0	·	·	·	·	·
CC(C)CC#Cc1ccc2c(c1)O[C@@H](CN(C)C(=O)c1cccc(F)c1)[C@@H](C)CN([C@H](C)CO)S2(=O)=O	-1	1	120*	99*	92	23	106*
